Experimental data reported in ChEMBL document CHEMBL1131157, “Potent and selective non-cysteine-containing inhibitors of protein farnesyltransferase” (J Med Chem, 1998).
Blank lines part the entries; values can stand above or below the molecule they belong to.

What was measured:
[1] = biological target: Protein farnesyltransferase (Bos taurus, UniProt P29702+P49355); assay: In vitro inhibition of farnesyltransferase from bovine brain
NIH3T3 [2] = assay: (§1) Inhibition of Ha-Ras processing in NIH3T3 Ras transformed cells.; assay type: functional, cell-based, Homo sapiens; conditions: Mus musculus
How it was run: (§2)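 Subconfluent Ras-transformed NIH3T3 cells dosed with compounds; lysates boiled 5 min in Laemmli buffer, resolved on 15% Tris-glycine gel, blotted to nitrocellulose, probed with anti-Ras antibody Y13-238; bands by ECL, quantified by densitometry. Single determinations unless limits given; assay reliability ±50-100%.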

NIH3T3 [3] = assay: as §1; assay type: functional, Homo sapiens; conditions: Mus musculus, read-out: ED50 (the source's name); how it was run: as §2

SMILES: CCCC[C@H](NC(=O)c1ccc(COc2cccnc2)cc1-c1ccccc1)C(=O)O
IC50 [1]: > 1000 nM

SMILES: CSCC[C@@H](NC(=O)c1ccc(CNc2cccnc2)cc1-c1ccccc1)C(=O)O
IC50 [1]: 140 nM

SMILES: COC(=O)[C@H](CCSC)NC(=O)c1ccc(NC[C@@H](N)CS)cc1-c1ccccc1
EC50 (NIH3T3 [3]): 0.2 µM

SMILES: COc1ccc(-c2cc(COc3cccnc3)ccc2C(=O)N[C@@H](CCSC)C(=O)O)cc1
IC50 [1]: 230 nM

SMILES: CSCC[C@H](NC(=O)c1ccc(COc2cccnc2)cc1-c1ccc(C)cc1)C(=O)O
IC50 [1]: 360 nM

SMILES: CSCC[C@H](NC(=O)c1ccc(NC(=O)c2ccccn2)cc1-c1ccccc1)C(=O)O
IC50 [1]: > 1000 nM

SMILES: CSCC[C@H](NC(=O)c1ccc(NC(=O)c2ccncc2)cc1-c1ccccc1)C(=O)O
IC50 [1]: > 1000 nM

SMILES: COCC[C@H](NC(=O)c1ccc(COc2cccnc2)cc1-c1ccccc1)C(=O)O
IC50 [1]: 1000 nM

SMILES: CSCC[C@@H](C(=O)O)N(C)C(=O)c1ccc(CNc2cccnc2)cc1-c1ccccc1
IC50 [1]: 160 nM
EC50 (NIH3T3 [3]): 100 µM

SMILES: CS(=O)(=O)CC[C@H](NC(=O)c1ccc(CNc2cccnc2)cc1-c1ccccc1)C(=O)O
IC50 [1]: 17 nM
EC50 (NIH3T3 [3]): 100 µM

SMILES: CSCC[C@H](NC(=O)c1ccc(CS(=O)(=O)c2cccnc2)cc1-c1ccccc1)C(=O)O
IC50 [1]: 550 nM

SMILES: NC(=O)CC[C@H](NC(=O)c1ccc(COc2cccnc2)cc1-c1ccccc1)C(=O)O
IC50 [1]: 48 nM

SMILES: CSCC[C@H](NC(=O)c1ccc(NCc2cccnc2)cc1-c1ccccc1)C(=O)O
IC50 [1]: 20 nM
EC50 (NIH3T3 [2]): 40 µM

SMILES: CSC[C@H](NC(=O)c1ccc(COc2cccnc2)cc1-c1ccccc1)C(=O)O
IC50 [1]: > 1000 nM

SMILES: CSCC[C@H](NC(=O)c1ccc(NC[C@@H](N)CS)cc1-c1ccccc1)C(=O)O
EC50 (NIH3T3 [3]): 1 µM

SMILES: CSCC[C@H](NC(=O)c1ccc(NC(=O)c2cccnc2)cc1-c1ccccc1)C(=O)O
IC50 [1]: 70 nM
EC50 (NIH3T3 [2]): 50 µM

The remaining molecules from weak to strong by IC50 [1], led by results:

IC50 [1]: 12 nM
SMILES: COc1cccc(-c2cc(COc3cccnc3)ccc2C(=O)N[C@@H](CCSC)C(=O)O)c1

IC50 [1]: 10 nM
SMILES: CSCC[C@H](NC(=O)c1ccc(CSc2cccnc2)cc1-c1ccccc1)C(=O)O
EC50 (NIH3T3 [2]): 10 µM

IC50 [1]: 6.8 nM
SMILES: CSCC[C@H](NC(=O)c1ccc(CNc2cccnc2)cc1-c1ccccc1)C(=O)O
EC50 (NIH3T3 [2]): 10 µM

IC50 [1]: 6.6 nM
SMILES: CSCC[C@H](NC(=O)c1ccc(OCc2cccnc2)cc1-c1ccccc1)C(=O)O

IC50 [1]: 5.4 nM
SMILES: CSCC[C@H](NC(=O)c1ccc(COc2cccnc2)cc1-c1cccc(C)c1)C(=O)O

IC50 [1]: 4.3 nM
SMILES: CSCC[C@H](NC(=O)c1ccc(COc2cccnc2)cc1-c1ccccc1)C(=O)O
EC50 (NIH3T3 [2]): 5 µM

IC50 [1]: 3.3 nM
SMILES: COc1ccccc1-c1cc(COc2cccnc2)ccc1C(=O)N[C@@H](CCSC)C(=O)O
EC50 (NIH3T3 [2]): 10 µM

IC50 [1]: 1.6 nM
SMILES: CSCC[C@H](NC(=O)c1ccc(NC(=O)c2cccnc2)cc1-c1ccccc1C)C(=O)O

IC50 [1]: 1.5 nM
SMILES: CSCC[C@H](NC(=O)c1ccc(NCc2cccnc2)cc1-c1ccccc1C)C(=O)O

IC50 [1]: 0.69 nM
SMILES: CSCC[C@H](NC(=O)c1ccc(CSc2cccnc2)cc1-c1ccccc1C)C(=O)O

IC50 [1]: 0.61 nM
SMILES: CSCC[C@H](NC(=O)c1ccc(COc2cccnc2)cc1-c1ccccc1Cl)C(=O)O
EC50 (NIH3T3 [2]): 0.4 µM

IC50 [1]: 0.5 nM
SMILES: CSCC[C@H](NC(=O)c1ccc(COc2cccnc2)cc1-c1ccccc1C(F)(F)F)C(=O)O
EC50 (NIH3T3 [2]): 0.3 µM

IC50 [1]: 0.4 nM
SMILES: CSCC[C@H](NC(=O)c1ccc(COc2cccnc2)cc1-c1ccccc1C)C(=O)O
EC50 (NIH3T3 [2]): 0.35 µM

IC50 [1]: 0.35 nM
SMILES: CCc1ccccc1-c1cc(COc2cccnc2)ccc1C(=O)N[C@@H](CCSC)C(=O)O
EC50 (NIH3T3 [2]): < 0.1 µM
